# Active and inactive are the calls of the source. The calls are words filed in the database; no cut-off is given here.
# System: Human alphaherpesvirus 1
# Test: Antiviral activity against HSV-1F ATCC 733 infected in african green monkey Vero cells assessed as inhibition of virus yield at 20 ug/ml after 3 days by MTT assay
# Type: functional
# Details: Human alphaherpesvirus 1, ATCC 733, Vero, 72 h
row,Structure (SMILES),inhibition at 20 µg/mL
1,O=C(Nc1ccccc1)c1c(N2CCCC2)cc(-c2ccccc2)oc1=O,79%
2,Cc1ccc(NC(=O)c2c(N3CCCC3)cc(-c3ccccc3)oc2=O)cc1,62%
3,O=C(NCCO)c1c(N2CCCCC2)cc(-c2ccccc2)oc1=O,89%
4,O=C(NCCO)c1c(N2CCCC2)cc(-c2ccccc2)oc1=O,70%
5,Nc1nc2c(ncn2COCCO)c(=O)[nH]1 [ACYCLOVIR],94%

# System: not listed separately
# Test: Cytotoxicity against african green monkey Vero cells after 2 days by MTT assay
# Type: cell-based
# Details: chlorocebus sabaeus
# Procedure, shortened: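 Vero cells plated at 1.0 × 10^5 cells/ml and exposed in triplicate to a range of compound concentrations, with 0.1% DMSO as negative control. After 2 days at 37 °C, 5% CO2, MTT added for 4 h. Formazan dissolved in 0.04 N HCl/isopropanol and read at 570 nm (reference 690 nm). % viability taken against media control; CC50 in µg/ml.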
row,Structure (SMILES),CC50 at 48 h
1,O=C(Nc1ccccc1)c1c(N2CCCC2)cc(-c2ccccc2)oc1=O,37.5 µg/mL
2,Cc1ccc(NC(=O)c2c(N3CCCC3)cc(-c3ccccc3)oc2=O)cc1,56.5 µg/mL
3,O=C(NCCO)c1c(N2CCCCC2)cc(-c2ccccc2)oc1=O,52.5 µg/mL
4,O=C(NCCO)c1c(N2CCCC2)cc(-c2ccccc2)oc1=O,30 µg/mL
5,Nc1nc2c(ncn2COCCO)c(=O)[nH]1 [ACYCLOVIR],130 µg/mL

# System: Human alphaherpesvirus 1
# Test: Antiviral activity against HSV-1F ATCC 733 infected in african green monkey Vero cells after 2 to 3 days by plaque reduction assay
# Type: functional, organism-based
# Details: Human alphaherpesvirus 1, ATCC 733, Vero
# Procedure, shortened: (§1)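 Vero cells infected at MOI 0.5 (HSV-1 or HSV-2), with serial compound dilutions in EMEM, held 1–2 h at room temperature. Cells then washed and overlaid with methylcellulose. Plaques stained with crystal violet after 2–3 days. Acyclovir and 0.1% DMSO served as controls. EC50 (50% plaque reduction) interpolated from dose-response curves.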
row,EC50,Structure (SMILES)
1,4.1 µg/mL,O=C(NCCO)c1c(N2CCCCC2)cc(-c2ccccc2)oc1=O

# System: Human herpesvirus 2 strain G
# Test: Antiviral activity against HSV-2G ATCC 734 infected in african green monkey Vero cells after 2 to 3 days by plaque reduction assay
# Type: functional, organism-based
# Details: Human alphaherpesvirus 2, ATCC 734, Vero
# Procedure, shortened: as §1
row,EC50,Structure (SMILES)
1,14.5 µg/mL,O=C(NCCO)c1c(N2CCCCC2)cc(-c2ccccc2)oc1=O
2,1.8 µg/mL,Nc1nc2c(ncn2COCCO)c(=O)[nH]1 [ACYCLOVIR]

# System: not listed separately
# Test: Selectivity index, ratio of CC50 for african green monkey Vero cells to EC50 for HSV-2G ATCC 734 by plaque reduction assay
# Type: toxicity, cell-based
# Details: read-out: Ratio CC50/EC50
# Procedure, shortened: (§2)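 SI derived from the Vero CC50 (MTT) divided by the plaque-reduction EC50 against the named HSV strain (MOI 0.5, methylcellulose overlay, crystal violet count after 2–3 days).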
row,Structure (SMILES),selectivity ratio
1,O=C(NCCO)c1c(N2CCCCC2)cc(-c2ccccc2)oc1=O,3.6

# System: not listed separately
# Test: Selectivity index, ratio of CC50 for african green monkey Vero cells to EC50 for HSV-1F ATCC 733 by plaque reduction assay
# Type: toxicity, cell-based
# Details: read-out: Ratio CC50/EC50
# Procedure, shortened: as §2
row,Structure (SMILES),selectivity ratio
1,O=C(NCCO)c1c(N2CCCCC2)cc(-c2ccccc2)oc1=O,12.8

# System: Human immunodeficiency virus
# Test: Antiviral activity against HIV infected in human MT4 cells by MTT assay
# Type: functional, organism-based
# Details: not given
row,Structure (SMILES),Activity
1,O=C(Nc1ccccc1)c1c(N2CCCC2)cc(-c2ccccc2)oc1=O,inactive
2,Cc1ccc(NC(=O)c2c(N3CCCC3)cc(-c3ccccc3)oc2=O)cc1,inactive
3,O=C(Nc1ccc(Br)cc1)c1c(N2CCCC2)cc(-c2ccccc2)oc1=O,inactive
4,O=C(NCCO)c1c(N2CCCCC2)cc(-c2ccc(F)cc2)oc1=O,inactive
5,O=C(NCCO)c1c(N2CCCC2)cc(-c2ccc(F)cc2)oc1=O,inactive
6,O=C(NCCO)c1c(N2CCCCC2)cc(-c2ccccc2)oc1=O,inactive
7,O=C(NCCO)c1c(N2CCCC2)cc(-c2ccccc2)oc1=O,inactive
8,O=C(Nc1ccc(Cl)cc1)c1c(N2CCCC2)cc(-c2ccccc2)oc1=O,inactive
9,O=C(Nc1ccc(F)cc1)c1c(N2CCCC2)cc(-c2ccccc2)oc1=O,inactive

# System: not listed separately
# Test: Selectivity index, ratio of CC50 for african green monkey Vero cells to EC50 for HSV-1F ATCC 733
# Type: toxicity, cell-based
# Details: read-out: Ratio CC50/EC50
# Procedure, shortened: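 SI computed as CC50/EC50. CC50 from the 2-day MTT viability assay on Vero cells; EC50 from the 3-day MTT assay of HSV-1 cytopathic effect (MOI 0.5). Both in µg/ml.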
row,Structure (SMILES),selectivity ratio
1,O=C(Nc1ccccc1)c1c(N2CCCC2)cc(-c2ccccc2)oc1=O,3
2,Cc1ccc(NC(=O)c2c(N3CCCC3)cc(-c3ccccc3)oc2=O)cc1,2.7
3,O=C(NCCO)c1c(N2CCCCC2)cc(-c2ccccc2)oc1=O,7.1
4,O=C(NCCO)c1c(N2CCCC2)cc(-c2ccccc2)oc1=O,3.1

# System: Human alphaherpesvirus 1
# Test: Antiviral activity against HSV-1F ATCC 733 infected in african green monkey Vero cells assessed as inhibition of virus induced cytopathic effect after 3 days by MTT assay
# Type: functional, organism-based
# Details: Human alphaherpesvirus 1, ATCC 733, Vero, 72 h
# Procedure, shortened: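 Vero cells seeded at 1.0 × 10^5 cells/ml, held 6 h at 37 °C, 5% CO2, then infected with virus at 0.5 MOI for 1 h. Serial compound concentrations added in triplicate, with 0.1% DMSO and acyclovir controls. MTT read after 3 days at 37 °C. % inhibition taken from test, virus-control and cell-control absorbances. EC50 is 50% inhibition of virus-induced CPE; experiment repeated three times.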
row,Structure (SMILES),EC50
1,O=C(Nc1ccccc1)c1c(N2CCCC2)cc(-c2ccccc2)oc1=O,12.5 µg/mL
2,Cc1ccc(NC(=O)c2c(N3CCCC3)cc(-c3ccccc3)oc2=O)cc1,20.9 µg/mL
3,O=C(NCCO)c1c(N2CCCCC2)cc(-c2ccccc2)oc1=O,7.4 µg/mL
4,O=C(NCCO)c1c(N2CCCC2)cc(-c2ccccc2)oc1=O,9.7 µg/mL
